Measurements of several laboratories.
Compare with care: the assays were run in different laboratories.
RAF1: RAF proto-oncogene serine/threonine-protein kinase (RAF1, Homo sapiens, UniProt P04049)
RAF1 Y340D/Y341D: RAF proto-oncogene serine/threonine-protein kinase (RAF1, Homo sapiens, UniProt P04049, Y340D/Y341D)

Compound | target | assay | conditions | quantity | value
c1ccc(N2CCN(Cc3nc4ccccc4[nH]3)CC2)nc1 | RAF1 | binding, competition with immobilised ligand | 1 µM | remaining binding | 100%
CC(C)(C)c1nc2c(s1)c1nc(N)ncc1c1ccc(NS(=O)(=O)c3c(F)cccc3F)c(F)c12 | RAF1 Y340D/Y341D | enzyme activity, inhibitor, radiometric | 1 µM | remaining activity | 9%
C[C@@H]1CCN(C(=O)CC#N)C[C@@H]1N(C)c1ncnc2[nH]ccc12 | RAF1 | cell-free assay, inhibitor | 0.5 µM | remaining signal | 95.5%
CN(C)C1CCN(CC#Cc2nn(C3CCCC3)c3nc(NCc4ccccc4)ncc23)C1 (stereo not shown) | RAF1 Y340D/Y341D | enzyme activity, inhibitor, FRET | 10 µM | inhibition | 3%
Cc1ccc(Nc2nccc(N(C)c3ccc4c(C)n(C)nc4c3)n2)cc1S(N)(=O)=O | RAF1 | enzyme activity, inhibitor | 0.3 µM | inhibition | 77%
CN1CC(Oc2cnc(C#N)cc2-c2ccn3nc(NC(=O)C4CC4)cc3c2)C1 | RAF1 | enzyme activity, inhibitor | 1 µM | inhibition | 2%
Cc1sc(C(=O)NC2COC2)cc1-n1cc(NC(=O)Nc2c(F)cccc2Cl)cn1 | RAF1 | enzyme activity, inhibitor | 10 µM | remaining activity | 92.6%
COc1cc(-c2cc(-c3ccc(N4CCNCC4)cc3)cnc2N)cc(OC)c1OC | RAF1 | enzyme activity, inhibitor | 1 µM | inhibition | 2%
CCS(=O)(=O)c1cc2cc(C[C@](O)(CC(C)(C)c3ccc(F)cc3C(N)=O)C(F)(F)F)[nH]c2cn1 | RAF1 | cell-free assay, competition with immobilised ligand | 1 µM | remaining binding | 83%
O=C1NC(=O)c2cc(Nc3ccc(F)cc3)c(Nc3ccc(F)cc3)cc21 | RAF1 | cell-free assay | 0.5 µM | remaining signal | 81.9%
C[C@H](NC(=O)c1cnc2n1[C@](C)(Cc1ccc(C#N)cc1)C(=O)N2c1cc(Cl)c(F)c(Cl)c1)C(=O)NC1(c2ccccn2)CC1 | RAF1 | cell-free assay, competition with immobilised ligand | 1 µM | remaining binding | 100%
CNc1cccc2cc(C(=O)Nc3ccc(C(=O)O)cc3)c(=O)[nH]c12 | RAF1 | enzyme activity, inhibitor | 10 µM | inhibition | 6.9%
Nc1ncnc2occ(-c3ccc(NC(=O)Nc4cc(C(F)(F)F)ccc4F)cc3)c12 | RAF1 | cell-free assay, inhibitor | 20 µM | remaining signal | 0%
Cc1[nH]c(/C=C2\C(=O)Nc3ccc(F)cc32)c(C)c1C(=O)N[C@H]1CCN(C(=O)N(C)C)C1 | RAF1 | enzyme activity, inhibitor | 0.1 µM | remaining activity | 118%
Cc1ccc(C(=O)Nc2ccc(CN3CCN(C)CC3)c(C(F)(F)F)c2)cc1C#Cc1cnc2cccnn12 | RAF1 | enzyme activity, inhibitor | 23.5 nM | remaining activity | 61%
CNCc1ccc(-c2cc(-c3nc(-c4ccc(S(=O)(=O)C(C)C)cc4)cnc3N)on2)cc1 | RAF1 | enzyme activity, inhibitor | 0.4 µM | inhibition | 0%
Cc1cc(-n2nc(Cc3cc(F)cc(C(F)(F)F)c3)nc2C)ccc1C(N)=O | RAF1 | cell-free assay, competition with immobilised ligand | 1 µM | remaining binding | 87%
C=CC(=O)Nc1cc(Nc2nccc(Nc3cc(Cl)c(F)cc3C(C)(C)O)n2)c(OC)cc1N1CC[C@@H](N(C)C)C1 | RAF1 | enzyme activity, inhibitor | 1 µM | inhibition | 10%
O=C(O)[C@@H]1[C@@H](Cn2nnc3ccccc3c2=O)CC[C@H]1C(=O)c1ccc(OCCC2CCOCC2)cc1 | RAF1 | cell-free assay, competition with immobilised ligand | 1 µM | remaining binding | 100%
COc1cc(Cl)c(C(=O)N[C@@H](CN[C@H]2CC[C@@H](N)CC2)Cc2ccc(C#N)cc2)cc1-c1ccc(CN[C@H](C)c2ccc(C)cc2)o1 | RAF1 | enzyme activity, inhibitor | 1 µM | remaining activity | 97%
O=C(O)c1cc(-c2ccc(C3CCNCC3)cc2)c2ccc(-c3ccc(C(F)(F)F)cc3)cc2c1 | RAF1 | cell-free assay, competition with immobilised ligand | 1 µM | remaining binding | 70%
Cc1ccc(C(=O)NCc2ccsc2)cc1C#Cc1cn(C(C)C)c2ncnc(N)c12 | RAF1 | enzyme activity, inhibitor | 1 µM | activity vs control | 15%
